Reference: ChEMBL document CHEMBL1155317, “Design and optimisation of potent gp120-CD4 inhibitors” (Bioorg Med Chem Lett, 2009)
One block for each compound: values may come before it.

Tests used:
[1] = Inhibition of HIV1 NL4-3 gp160 assessed as inhibition of interaction between gp120 and host CD4 receptor by cell-cell fusion assay; parameters: species or system Human immunodeficiency virus 1
[2] = system: Human immunodeficiency virus 1; assay: Antiviral activity against Human immunodeficiency virus 1 NL4-3 infected HeLaP4 cells after 5 days by beta-galactosidase reporter assay; format: functional, organism-based; settings: Human immunodeficiency virus 1, NL4-3, HeLaP4, 120 h
Procedure, shortened: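 HeLa-P4 cells were premixed with NL4-3 virus and added at 10^5 cells/mL to wells containing diluted compound. Plates were incubated for 5 days at 37 °C in humidified 5% CO₂. Infection was quantified with a β-galactosidase reporter assay.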

[3] = Clearance in rat at 1 mg/kg, iv and 1 mg/kg, po; format: ADME, organism-based; settings: in vivo
[4] = system: Rattus norvegicus; assay: Unbound clearance in rat at 1 mg/kg, iv and 1 mg/kg, po; format: ADME, organism-based; settings: in vivo
[5] = system: Rattus norvegicus; assay: Unbound volume of distribution in rat at 1 mg/kg, iv and 1 mg/kg, po; format: ADME, organism-based; settings: in vivo
[6] = Bioavailability in rat at 1 mg/kg; format: ADME, organism-based; settings: in vivo
[7] = Fraction of compound absorbed in rat at 1 mg/kg, iv and 1 mg/kg, po; format: ADME, organism-based; settings: in vivo, read-out: Fabs
[8] = Half life in rat at 1 mg/kg, iv and 1 mg/kg, po; format: ADME, organism-based; settings: in vivo
[9] = system: Human immunodeficiency virus 1; assay: Antiviral activity against Human immunodeficiency virus 1 isolate 04-116871_VL_781.69; format: functional
Procedure, shortened: (§1)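 Testing against these strains was contracted out and used the PhenoSense phenotypic antiviral assay.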

[10] = system: Human immunodeficiency virus 1; assay: Antiviral activity against Human immunodeficiency virus 1 HXB2; format: functional; procedure, shortened: as §1
[11] = system: Human immunodeficiency virus 1; assay: Antiviral activity against Human immunodeficiency virus 1 JRCSF; format: functional, Human immunodeficiency virus type 1 (JRCSF ISOLATE); procedure, shortened: as §1
[12] = system: Human immunodeficiency virus 1; assay: Antiviral activity against Human immunodeficiency virus 1 isolate 04-116884_VL_328.45; format: functional; procedure, shortened: as §1
[13] = system: Human immunodeficiency virus 1; assay: Antiviral activity against Human immunodeficiency virus 1 isolate 04-116873_VL_754.51; format: functional; procedure, shortened: as §1
[14] = system: Human immunodeficiency virus 1; assay: Antiviral activity against Human immunodeficiency virus 1 isolate 04-116877_VL_938.28; format: functional; procedure, shortened: as §1
[15] = system: Human immunodeficiency virus 1; assay: Antiviral activity against Human immunodeficiency virus 1 isolate 04-116870_VL_181.51; format: functional; procedure, shortened: as §1
[16] = system: Human immunodeficiency virus 1; assay: Antiviral activity against Human immunodeficiency virus 1 isolate 04-116868_VL_518.14; format: functional; procedure, shortened: as §1
[17] = system: Human immunodeficiency virus 1; assay: Antiviral activity against Human immunodeficiency virus 1 isolate 04-116889_VL_440.85; format: functional; procedure, shortened: as §1
[18] = system: Human immunodeficiency virus 1; assay: Antiviral activity against Human immunodeficiency virus 1 isolate 04-116874_VL_560.34; format: functional; procedure, shortened: as §1
[19] = system: Human immunodeficiency virus 1; assay: Antiviral activity against Human immunodeficiency virus 1 isolate 04-116882_VL_624.75; format: functional; procedure, shortened: as §1
[20] = system: Human immunodeficiency virus 1; assay: Antiviral activity against Human immunodeficiency virus 1 isolate 04-116878_VL_241.32; format: functional; procedure, shortened: as §1
[21] = system: Human immunodeficiency virus 1; assay: Antiviral activity against Human immunodeficiency virus 1 isolate 04-116880_VL_696.65; format: functional; procedure, shortened: as §1
[22] = system: Human immunodeficiency virus 1; assay: Antiviral activity against Human immunodeficiency virus 1 isolate 04-116883_VL_432.63; format: functional; procedure, shortened: as §1
[23] = system: Human immunodeficiency virus 1; assay: Antiviral activity against Human immunodeficiency virus 1 isolate 04-116886_VL_578.66; format: functional; procedure, shortened: as §1
[24] = system: Human immunodeficiency virus 1; assay: Antiviral activity against Human immunodeficiency virus 1 isolate 04-116888_VL_113.66; format: functional; procedure, shortened: as §1
[25] = system: Human immunodeficiency virus 1; assay: Antiviral activity against Human immunodeficiency virus 1 isolate 04-116892_VL_534.93; format: functional; procedure, shortened: as §1
[26] = system: Human immunodeficiency virus 1; assay: Antiviral activity against Human immunodeficiency virus 1 isolate 04-116869_VL_833.52; format: functional; procedure, shortened: as §1
[27] = system: Human immunodeficiency virus 1; assay: Antiviral activity against Human immunodeficiency virus 1 isolate 04-116890_VL_781.45; format: functional; procedure, shortened: as §1
[28] = system: Human immunodeficiency virus 1; assay: Antiviral activity against Human immunodeficiency virus 1 isolate 04-116885_VL_530.54; format: functional; procedure, shortened: as §1
[29] = system: Human immunodeficiency virus 1; assay: Antiviral activity against Human immunodeficiency virus 1 isolate 04-116875_VL_279.69; format: functional; procedure, shortened: as §1
[30] = system: Human immunodeficiency virus 1; assay: Antiviral activity against Human immunodeficiency virus 1 isolate 04-116879_VL_988.03; format: functional; procedure, shortened: as §1
[31] = system: Human immunodeficiency virus 1; assay: Antiviral activity against Human immunodeficiency virus 1 isolate 04-116881_VL_338.52; format: functional; procedure, shortened: as §1
[32] = system: Human immunodeficiency virus 1; assay: Antiviral activity against Human immunodeficiency virus 1 isolate 04-116893_VL_193.95; format: functional; procedure, shortened: as §1
[33] = system: Human immunodeficiency virus 1; assay: Antiviral activity against Human immunodeficiency virus 1 isolate 04-116867_VL_837.51; format: functional; procedure, shortened: as §1
[34] = system: Human immunodeficiency virus 1; assay: Antiviral activity against Human immunodeficiency virus 1 isolate 04-116876_VL_969.72; format: functional; procedure, shortened: as §1
[35] = system: Human immunodeficiency virus 1; assay: Antiviral activity against Human immunodeficiency virus 1 isolate 04-116872_VL_186.32; format: functional; procedure, shortened: as §1
[36] = Metabolic stability in human liver microsomes assessed as half life; format: ADME, Microsome

SMILES: CNC(=O)c1cc(OC)c(O[C@@H](C)C(=O)N2CCN(c3nccc4[nH]cnc34)C[C@H]2C)cn1
IC50 [1]: 0.024 µM
IC50 [2]: 0.007 µM

SMILES: CNC(=O)c1nccc2c(O[C@@H](C)C(=O)N3CCN(C(=O)c4ccccc4)C[C@H]3C)cccc12
IC50 [1]: 0.021 µM
IC50 [2]: 0.0015 µM
clearance [3]: 41 mL/min/kg
CL free [4]: 90 mL/min/kg
Vdu [5]: 3.5 L/kg
bioavailability [6]: 45%
Fa [7]: 55%
half-life [8]: 30 min

SMILES: CNC(=O)c1cc(OC)c(O[C@@H](C)C(=O)N2CCN(c3nccc4[nH]ncc34)C[C@H]2C)cn1
IC50 [1]: 0.024 µM
IC50 [2]: 0.006 µM

SMILES: CNC(=O)c1ccc2c(O[C@@H](C)C(=O)N3CCN(C(=O)c4ccccc4)C[C@H]3C)cccc2n1
IC50 [1]: 0.078 µM
IC50 [2]: > 4 µM

SMILES: CNC(=O)c1ccc(O[C@@H](C)C(=O)N2CCN(C(=O)c3ccccc3)C[C@H]2C)c2ccncc12
IC50 [1]: 21.2 µM

SMILES: CNC(=O)c1cc(OC)c(O[C@@H](C)C(=O)N2CCN(c3nccc4ncccc34)C[C@H]2C)cn1
IC50 [1]: 0.029 µM
IC50 [2]: 0.126 µM

SMILES: CC(Oc1cccc2cnccc12)C(=O)N1CCN(C(=O)c2ccccc2)C[C@H]1C (some centres undefined)
IC50 [1]: 0.103 µM
IC50 [2]: 0.492 µM

Further compounds by falling IC50 [1], results first:

IC50 [1]: 2.04 µM
SMILES: Cc1nc2c(OC(C)C(=O)N3CCN(C(=O)c4ccccc4)C[C@H]3C)cccc2o1 (some centres undefined)

IC50 [1]: 1.26 µM
SMILES: CNC(=O)c1ccc(O[C@@H](C)C(=O)N2CCN(C(=O)c3ccccc3)C[C@H]2C)c2cccnc12

IC50 [1]: 0.834 µM
SMILES: Cc1nc2c(OC(C)C(=O)N3CCN(C(=O)c4ccccc4)C[C@H]3C)cccc2[nH]1 (some centres undefined)

IC50 [1]: 0.493 µM
SMILES: CC(Oc1cccc2nccnc12)C(=O)N1CCN(C(=O)c2ccccc2)C[C@H]1C (some centres undefined)

IC50 [1]: 0.099 µM
IC50 [2]: 0.271 µM
SMILES: CC(Oc1cccc2ncccc12)C(=O)N1CCN(C(=O)c2ccccc2)C[C@H]1C (some centres undefined)

IC50 [1]: 0.061 µM
SMILES: CNc1nccc2c(O[C@@H](C)C(=O)N3CCN(C(=O)c4ccccc4)C[C@H]3C)cccc12

IC50 [1]: 0.031 µM
IC50 [2]: 0.02 µM
SMILES: CNC(=O)c1nccc2c(O[C@@H](C)C(=O)N3CCN(C(=O)c4ccccc4)C[C@H]3C)ccc(F)c12

IC90 [9]: 0.009 µM
IC50 [1]: 0.014 µM
Vdu [5]: 2.2 L/kg
Fa [7]: 100%
IC90 [10]: 0.013 µM
IC90 [11]: 0.004 µM
IC90 [12]: 0.009 µM
IC90 [13]: 0.021 µM
IC90 [14]: 0.021 µM
IC90 [15]: 0.044 µM
IC90 [16]: 0.026 µM
IC90 [17]: 0.056 µM
IC90 [18]: 0.071 µM
IC90 [19]: 0.106 µM
IC90 [20]: > 2.22 µM
IC90 [21]: > 2.22 µM
IC90 [22]: > 2.22 µM
IC90 [23]: > 2.22 µM
IC90 [24]: > 2.22 µM
IC90 [25]: > 2.22 µM
IC90 [26]: 0.122 µM
IC90 [27]: 0.17 µM
IC90 [28]: 0.178 µM
IC90 [29]: 0.213 µM
IC90 [30]: 0.242 µM
IC90 [31]: 0.299 µM
IC90 [32]: 0.354 µM
IC90 [33]: 0.383 µM
IC90 [34]: 0.436 µM
IC90 [35]: > 2.22 µM
SMILES: CNC(=O)c1cc(OC)c(O[C@@H](C)C(=O)N2CCN(C(=O)c3ccccc3)C[C@H]2C)cn1

IC90 [9]: 0.0005 µM
IC50 [1]: 0.00029 µM
IC50 [2]: 0.00012 µM
clearance [3]: 48 mL/min/kg
CL free [4]: 198 mL/min/kg
Vdu [5]: 9.4 L/kg
bioavailability [6]: 21%
Fa [7]: 100%
half-life [8]: 30 min
half-life [36]: 4 min
IC90 [10]: 0.0014 µM
IC90 [11]: 0.0003 µM
IC90 [12]: 0.0008 µM
IC90 [13]: 0.0013 µM
IC90 [14]: 0.002 µM
IC90 [15]: 0.006 µM
IC90 [16]: 0.001 µM
IC90 [17]: 0.005 µM
IC90 [18]: 0.005 µM
IC90 [19]: 0.003 µM
IC90 [20]: 0.23 µM
IC90 [21]: 0.276 µM
IC90 [22]: > 0.666 µM
IC90 [23]: 0.12 µM
IC90 [24]: 0.324 µM
IC90 [25]: 0.199 µM
IC90 [26]: 0.024 µM
IC90 [27]: 0.144 µM
IC90 [28]: 0.008 µM
IC90 [29]: 0.014 µM
IC90 [30]: 0.008 µM
IC90 [31]: 0.201 µM
IC90 [32]: 0.023 µM
IC90 [33]: 0.04 µM
IC90 [34]: 0.037 µM
IC90 [35]: 0.036 µM
SMILES: CNC(=O)c1cc(OC)c(O[C@@H](C)C(=O)N2CCN(c3nccc4ccccc34)C[C@H]2C)cn1
